Converted amounts (≈) assume the structure as drawn.
Experiments:
Klebsiella pneumoniae [1] = experiment: Antibacterial (Klebsiella pneumoniae CN3632) activity compared to trimethoprim.; assay type: functional
Summary of the method: (§1)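 Each MIC is divided by the MIC of trimethoprim run alongside. Serial dilutions were normally 0.1, 0.3, 1, 3, 10, etc., and occasionally 1, 5 and 10. For E. coli the value is the average over six strains.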

Proteus vulgaris [2] = experiment: Antibacterial (Proteus vulgaris CN329) activity compared to trimethoprim.; assay type: functional; summary of the method: as §1
[3] = Antibacterial (Salmonella typhi CN512) activity compared to trimethoprim.; assay type: functional, salmonella typhosa
Pasteurella multocida = experiment: Antibacterial (Pasteurella multocides ATCC 6587) activity compared to trimethoprim.; assay type: functional; summary of the method: as §1
Escherichia coli [4] = experiment: Antibacterial (Escherichia coli) activity compared to trimethoprim.; assay type: functional; summary of the method: as §1
Klebsiella aerogenes [5] = experiment: Antibacterial (Enterobacter aerogenes 2201/86) activity compared to trimethoprim.; assay type: functional; summary of the method: as §1
Staphylococcus aureus [6] = experiment: Antibacterial (Staphylococcus aureus CN491) activity compared to trimethoprim.; assay type: functional; summary of the method: as §1
Streptococcus pyogenes [7] = experiment: Antibacterial ([…] CN10) activity compared to trimethoprim.; assay type: functional; summary of the method: as §1
Dihydrofolate reductase [8] = biological target: T1, Dihydrofolate reductase (Rattus norvegicus, UniProt Q920D2); experiment: In vitro inhibition of rat liver dihydrofolate reductase.; details: read-out: I50
T1 sequence (Q920D2 whole entry): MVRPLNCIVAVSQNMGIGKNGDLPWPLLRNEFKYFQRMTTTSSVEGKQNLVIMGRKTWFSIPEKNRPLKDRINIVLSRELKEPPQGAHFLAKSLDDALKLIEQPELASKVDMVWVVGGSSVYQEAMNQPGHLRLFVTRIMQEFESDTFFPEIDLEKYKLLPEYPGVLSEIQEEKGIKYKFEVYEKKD

Serratia marcescens = experiment: Antibacterial (Serratia marcescens CN2398) activity compared to trimethoprim.; assay type: functional; summary of the method: as §1
[9] = tested on: Mycolicibacterium smegmatis; experiment: Antibacterial (Mycobacterium smegmatis S3254) activity compared to trimethoprim.; assay type: functional; summary of the method: as §1
Shigella flexneri = experiment: Antibacterial (Shigella flexneri CN6007) activity compared to trimethoprim.; assay type: functional; summary of the method: as §1
Dihydrofolate reductase [10] = biological target: T2, Dihydrofolate reductase (Escherichia coli, UniProt P0ABQ4); experiment: In vitro inhibition of dihydrofolate reductase of Escherichia coli; details: read-out: I50
T2 sequence (P0ABQ4 whole entry): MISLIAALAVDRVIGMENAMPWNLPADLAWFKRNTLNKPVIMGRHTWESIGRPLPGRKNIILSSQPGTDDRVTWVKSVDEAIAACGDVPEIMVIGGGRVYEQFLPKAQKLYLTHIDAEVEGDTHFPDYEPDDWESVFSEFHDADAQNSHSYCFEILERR
Summary of the method: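 The E. coli DHFR assay contained 1 nM enzyme, with the lower limit for I50 arbitrarily set at 2 nM. I50 was estimated from plots of % inhibition of steady-state velocity vs log inhibitor concentration.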

Shigella dysenteriae = experiment: Ratio of antibacterial (Shigella dysentariae CN513) activities of compound and trimethoprim; assay type: functional
Klebsiella pneumoniae [11] = experiment: Ratio of antibacterial (Klebsiella pneumoniae CN3632) activities of compound and trimethoprim; assay type: functional; summary of the method: as §1
Escherichia coli [12] = experiment: Ratio of antibacterial (Escherichia coli CN314) activities of compound and trimethoprim; assay type: functional
Streptococcus pyogenes [13] = experiment: Ratio of antibacterial (Streptococcus pyogenes CN10) activities of compound and trimethoprim
Klebsiella aerogenes [14] = experiment: Ratio of antibacterial (Enterobacter aerogenes, 2201/86) activities of compound and trimethoprim; assay type: functional; summary of the method: as §1
Proteus vulgaris [15] = experiment: Ratio of antibacterial (Proteus vulgaris CN329) activities of compound and trimethoprim; assay type: functional; summary of the method: as §1
Salmonella = experiment: Ratio of antibacterial (Salmonella typhi CN512) activities of compound and trimethoprim; assay type: functional, salmonella typhosa
Staphylococcus aureus [16] = experiment: Ratio of antibacterial (Staphylococcus aureus CN491) activities of compound and trimethoprim; assay type: functional; summary of the method: as §1
Fusobacterium nucleatum = experiment: Ratio of antibacterial (Fusobacterium nucleatum) activities compared to that of trimethoprim and metronidazole; assay type: functional
[17] = tested on: Bacteroides thetaiotaomicron; experiment: Ratio of antibacterial (Bacteroides thetaiotaomicron) activities compared to that of trimethoprim and metronidazole; assay type: functional
Clostridioides difficile = experiment: Ratio of antibacterial (Clostridium difficile) activities compared to that of trimethoprim and metronidazole; assay type: functional
Clostridium perfringens = experiment: Ratio of antibacterial (Clostridium perfringens) activities compared to that of trimethoprim and metronidazole; assay type: functional
Phocaeicola vulgatus = experiment: Ratio of antibacterial (Bacteroides vulgatus) activities compared to that of trimethoprim and metronidazole; assay type: functional
[18] = Half-life in dogs Plasma; assay type: ADME, organism-based, Canis lupus familiaris; details: dog
Summary of the method: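 Two fasted (18 h) male beagles received 5 mg/kg […] (free base), co-dosed with 5 mg/kg trimethoprim in propylene glycol. Jugular plasma was sampled from 0.17 to 24 h. Drug was extracted, separated by TLC and read by fluorescence densitometry. t1/2 came from least-squares linear regression of the postabsorption segment of the plasma curve.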

Row | Structure (SMILES) | MIC (Klebsiella pneumoniae [1]) [µg/mL] | MIC (Proteus vulgaris [2]) [µg/mL] | MIC [3] [µg/mL] | MIC (Pasteurella multocida) [µg/mL] | MIC (Escherichia coli [4]) [µg/mL] | MIC (Klebsiella aerogenes [5]) [µg/mL] | MIC (Staphylococcus aureus [6]) [µg/mL] | MIC (Streptococcus pyogenes [7]) [µg/mL] | IC50 (Dihydrofolate reductase [8]) [µM] | MIC (Serratia marcescens) [µg/mL] | MIC [9] [µg/mL] | MIC (Shigella flexneri) [µg/mL] | MIC (Fusobacterium nucleatum) [µg/mL] | MIC [17] [µg/mL] | MIC (Clostridioides difficile) [µg/mL] | MIC (Clostridium perfringens) [µg/mL] | MIC (Phocaeicola vulgatus) [µg/mL] | further results
1 | COc1cc(Cc2cnc(N)nc2N)cc(CC(C)O)c1O (centres undefined) | 10 (≈ 32.9 µM) | 30 (≈ 98.6 µM) | 10 (≈ 32.9 µM) | 3 (≈ 9.86 µM) | 4 (≈ 13.1 µM) | 3 (≈ 9.86 µM) | 3 (≈ 9.86 µM) | 3 (≈ 9.86 µM) | 36 | > 10 | 3 (≈ 9.86 µM) | 3 (≈ 9.86 µM) |  |  |  |  |  | 
2 | C=CCOc1ccc(Cc2cnc(N)nc2N)cc1 | 100 (≈ 390 µM) | > 100 | 100 (≈ 390 µM) | 100 (≈ 390 µM) | 72 (≈ 281 µM) | 10 (≈ 39 µM) | 100 (≈ 390 µM) | 10 (≈ 39 µM) | 320 | > 20 | 50 (≈ 195 µM) | 100 (≈ 390 µM) |  |  |  |  |  | 
3 | CCCOc1cc(Cc2cnc(N)nc2N)cc(OC)c1OC | 10 (≈ 31.4 µM) | 3 (≈ 9.42 µM) | 10 (≈ 31.4 µM) | 3 (≈ 9.42 µM) | 6 (≈ 18.8 µM) | 3 (≈ 9.42 µM) | 0.3 (≈ 0.942 µM) | 0.3 (≈ 0.942 µM) | 94.5 | 3 (≈ 9.42 µM) | 3 (≈ 9.42 µM) | 10 (≈ 31.4 µM) |  |  |  |  |  | 
4 | Cc1cc(Cc2cnc(N)nc2N)cc2c1OC(C)(C)C2 |  |  |  |  |  |  |  |  | 37 |  |  |  |  |  |  |  |  | IC50 (Dihydrofolate reductase [10]): 0.055 µM; MIC (Shigella dysenteriae): 10 µg/mL; MIC (Klebsiella pneumoniae [11]): 10 µg/mL; MIC (Escherichia coli [12]): 10 µg/mL; MIC (Streptococcus pyogenes [13]): 3 µg/mL; MIC (Klebsiella aerogenes [14]): 30 µg/mL; MIC (Proteus vulgaris [15]): 10 µg/mL; MIC (Salmonella): 10 µg/mL; MIC (Staphylococcus aureus [16]): 3 µg/mL
5 | C=CCOc1cc(Cc2cnc(N)nc2N)cc(OC)c1OC | 10 (≈ 31.6 µM) | 10 (≈ 31.6 µM) | 10 (≈ 31.6 µM) | 10 (≈ 31.6 µM) |  | 10 (≈ 31.6 µM) | 0.3 (≈ 0.948 µM) | 0.3 (≈ 0.948 µM) | 150 | 3 (≈ 9.48 µM) | 3 (≈ 9.48 µM) | 10 (≈ 31.6 µM) | 0.8 | 12.5 | > 25 | > 25 | 6.2 | 
6 | C/C=C/c1cc(Cc2cnc(N)nc2N)cc(CCC)c1OC | 100 (≈ 320 µM) | > 100 | 20 (≈ 64 µM) | 20 (≈ 64 µM) | 26 (≈ 83.2 µM) | 100 (≈ 320 µM) | 1 (≈ 3.2 µM) | 0.1 (≈ 0.32 µM) | 24 | > 5 | 2 (≈ 6.4 µM) | 100 (≈ 320 µM) | 0.8 | 0.4 | 12.5 | 12.5 | 0.4 | 
7 | CCOc1cc(Cc2cnc(N)nc2N)cc(OC)c1OC | 1 (≈ 3.29 µM) | 1 (≈ 3.29 µM) | 1 (≈ 3.29 µM) | 1 (≈ 3.29 µM) | 2.6 (≈ 8.54 µM) | 1 (≈ 3.29 µM) | 0.3 (≈ 0.986 µM) | 0.3 (≈ 0.986 µM) | 140 | 3 (≈ 9.86 µM) | 1 (≈ 3.29 µM) | 1 (≈ 3.29 µM) |  |  |  |  |  | half-life [18]: 3.13 h
8 | C/C=C/c1cc(Cc2cnc(N)nc2N)cc(/C=C/C)c1OC | 100 (≈ 322 µM) | > 50 | 100 (≈ 322 µM) | 100 (≈ 322 µM) | 72 (≈ 232 µM) | 100 (≈ 322 µM) | 1 (≈ 3.22 µM) | 0.1 (≈ 0.322 µM) | 27 | > 5 | 2 (≈ 6.44 µM) | 100 (≈ 322 µM) | 1.6 | 0.4 | 25 | 25 | 0.8 | 
9 | CCOc1cc(Cc2cnc(N)nc2N)cc2c1OCO2 |  |  |  |  |  |  |  |  | 37 |  |  |  |  |  |  |  |  | IC50 (Dihydrofolate reductase [10]): 0.041 µM; MIC (Shigella dysenteriae): 10 µg/mL; MIC (Klebsiella pneumoniae [11]): 30 µg/mL; MIC (Escherichia coli [12]): 30 µg/mL; MIC (Streptococcus pyogenes [13]): 1 µg/mL; MIC (Klebsiella aerogenes [14]): 10 µg/mL; MIC (Proteus vulgaris [15]): 10 µg/mL; MIC (Salmonella): 30 µg/mL; MIC (Staphylococcus aureus [16]): 10 µg/mL

— ChEMBL document CHEMBL1124568, “2,4-Diamino-5-benzylpyrimidines as antibacterial agents. 13. Some alkenyl derivatives with high in vitro activity against anaerobic organisms” (J Med Chem, 1989)
